From PubChem BioAssay
An excerpt weighted towards active compounds, which were near 5.5% of everything screened.
HSV augment – enhancers of HSV replication in host cells, fold increase, host cell viability; HSV replication augmentation in cells; maximum fold increase; 220,000 tested, 0.005% active; AID 1956, 2009; in the data active = maximum fold increase above about 1.5; inconclusive = no clear call, values can overlap the other calls; tested in PC3 cells
STAT1 act – STAT1 signaling activators, primary screen, cell-based, HTS, luciferase reporter; NIH 3T3 STAT1-luciferase reporter, IFN-gamma, luminescence; 100% = IFN-gamma alone, no compound; activation (% of control), % at 5.5 µM; 200,000 tested, 2.6% active; AID 932, 2007;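 active = activation above the screen-wide mean activation plus 3 SD, cut at about 130% in these data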;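 also: raw ratio to IFN-gamma control signal so 100% means no change and 0% no light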
STAT3 blocker – IL-6 driven STAT3 reporter inhibitors, primary screen, U3A cells, luciferase, luminescence, MLSCN library; inhibition, % at 5.5 µM; IL-6 STAT3-luciferase reporter; host cell line lacks STAT1; 190,000 tested, 0.89% active;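 active = inhibition above the mean inhibition across all screened compounds plus 3 SD, cut at about 44% in these data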;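 also: 0% = DMSO only wells and 100% = 100 µM nifuroxazide control wells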
STAT1 blocker – STAT1 signaling inhibitors, primary screen, cell-based, HTS, luciferase reporter; NIH 3T3 STAT1-luciferase reporter, IFN-gamma, luminescence; inhibition, % at 5.5 µM; 200,000 tested, 0.35% active; AID 920, 2007;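 active = inhibition above a set limit, the mean inhibition across all tested compounds plus 3 SD, cut at about 34% in these data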;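 also: 0% = IFN-gamma with DMSO and 100% = IFN-gamma with 300 µM nifuroxazide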
Cl transport mod – KCC2 cotransporter modulators, thallium flux, primary screen, cell-based, HEK293 KCC2, FluoZin-2 fluorescence, MLSMR; Solute carrier family 12 member 5 (Homo sapiens), Q9H2X9; KCC2 cells, thallium flux FluoZin-2 fluorescence; B-score of Tl+ flux slope (higher = more flux/activation; lower = inhibition) at 10 µM; 190,000 tested, 2.2% active; AID 1456, 2008;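 active = thallium flux slope and its plate-corrected score both differing from the plate sample mean at a set confidence after two filtering rounds, in either direction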;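 also: slope of fluorescence scaled to starting intensity during 10 to 20 s after thallium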
Target sequence (Q9H2X9 whole entry, looked up): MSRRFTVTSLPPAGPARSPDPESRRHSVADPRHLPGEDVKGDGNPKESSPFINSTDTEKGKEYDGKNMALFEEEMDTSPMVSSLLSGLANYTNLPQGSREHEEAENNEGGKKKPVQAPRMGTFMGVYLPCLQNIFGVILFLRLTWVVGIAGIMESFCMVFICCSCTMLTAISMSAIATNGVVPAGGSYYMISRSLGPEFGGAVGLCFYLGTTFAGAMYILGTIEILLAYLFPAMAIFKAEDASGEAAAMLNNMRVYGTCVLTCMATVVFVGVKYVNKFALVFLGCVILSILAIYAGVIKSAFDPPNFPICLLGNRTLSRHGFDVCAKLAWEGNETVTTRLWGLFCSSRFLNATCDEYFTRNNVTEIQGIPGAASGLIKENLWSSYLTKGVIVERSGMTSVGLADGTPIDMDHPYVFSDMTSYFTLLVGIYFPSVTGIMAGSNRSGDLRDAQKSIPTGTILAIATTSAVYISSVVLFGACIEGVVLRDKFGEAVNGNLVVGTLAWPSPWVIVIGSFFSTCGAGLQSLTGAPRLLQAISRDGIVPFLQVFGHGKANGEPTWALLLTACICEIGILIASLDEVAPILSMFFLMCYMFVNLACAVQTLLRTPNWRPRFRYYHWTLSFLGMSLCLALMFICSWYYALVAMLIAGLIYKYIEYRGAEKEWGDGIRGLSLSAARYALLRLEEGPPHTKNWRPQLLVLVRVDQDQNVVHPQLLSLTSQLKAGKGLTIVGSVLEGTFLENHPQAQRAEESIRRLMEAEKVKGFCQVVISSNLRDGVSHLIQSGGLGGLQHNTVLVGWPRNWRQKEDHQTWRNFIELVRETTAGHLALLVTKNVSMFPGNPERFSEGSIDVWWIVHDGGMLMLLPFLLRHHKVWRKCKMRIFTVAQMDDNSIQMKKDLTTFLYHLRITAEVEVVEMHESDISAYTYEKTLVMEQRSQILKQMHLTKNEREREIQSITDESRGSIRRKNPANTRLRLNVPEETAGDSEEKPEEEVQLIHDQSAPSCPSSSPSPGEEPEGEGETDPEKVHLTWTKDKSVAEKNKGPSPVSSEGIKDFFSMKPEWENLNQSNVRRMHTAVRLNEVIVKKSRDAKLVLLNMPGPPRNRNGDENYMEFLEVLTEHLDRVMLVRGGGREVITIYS
STAT3 act – IL-6 driven STAT3 reporter potentiators, primary screen, U3A cells, luciferase, luminescence, MLSCN library. IL-6 STAT3-luciferase reporter; 100% = signal with IL-6 EC80 alone. 190,000 tested, 0.91% active. activation (% of control), % at 5.6 µM;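 active = activation above the screen-wide mean of compound activation plus 3 SD, cut at about 130% in these data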;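 also: 0% = background luminescence of wells with medium and substrate only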
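Material: STAT3-luciferase reporter U3A cells. Controls: IL-6-treated wells, 100% activation. Read-out: % activation versus median of IL-6-stimulated wells. Probe or stimulus: IL-6 stimulus at 33 ng/mL final. Timing: compound 1 h, then IL-6 6 h at 37 °C. Signal: reporter luminescence signal.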
* = called active by the depositor; i = inactive; ? = inconclusive; / = no result given.

SMILES | HSV augment | STAT1 act | STAT3 blocker | STAT1 blocker | Cl transport mod | STAT3 act
Cc1ccc(NC(=O)c2cc(-c3cccs3)on2)cc1C | i | 145.7* | 8.8 | -52.4 | -2.12 | 99.8
O=C(NC1CCCCCC1)c1c(O)c2ccccc2[nH]c1=O | i | 140.9* | 10.1 | -44.7 | 0.2 | 93.6
Cc1cccc(C(=O)NC(=S)Nc2ccccc2C(F)(F)F)c1 | i | 111.0 | 5.2 | -12.4 | 19.1* | 95.0
CC(C)CN(C(=O)CN1CCc2ccccc21)c1c(N)n(CC(C)C)c(=O)[nH]c1=O | i | 94.6 | -37.3 | 5.1 | 0.665 | 133.0*
NNC(=O)c1cc2sccc2s1 | i | / | / | / | 0.984 | /
CCOC(=O)C1CCN(C(=O)C2CCN(S(=O)(=O)c3cccc4cccnc34)CC2)CC1 | i | 102.8 | -3.0 | -3.2 | -0.165 | 106.9
O=C(Nc1nc2cc3c(cc2s1)OCCO3)c1ccncc1 | i | 132.3* | 27.2 | -33.7 | 1.59 | 78.2
Cc1cccc(NC(=O)C(=O)NCC2CCCO2)c1 (stereo unspecified) | i | 136.0* | 0.2 | -40.9 | 0.516 | 103.8
COc1ccc(-c2csc(NC(=O)c3ccoc3C)n2)cc1 | i | 132.6* | 7.2 | -39.1 | 0.806 | 98.0
Cn1c(C(=O)NCc2ccccn2)cc2c(=O)n3ccccc3nc21 | i | 132.8* | 13.6 | -36.9 | -0.554 | 91.2
CCN(CC)S(=O)(=O)c1cc(C(=O)OCC(=O)Nc2cccc(S(=O)(=O)N(C)C)c2)ccc1F | i | 94.8 | 2.9 | 4.8 | -2.25 | 108.2
O=C(Nc1nc(-c2cccs2)cs1)c1cc2ccccc2oc1=O | / | 106.1 | 19.3 | -6.8 | -0.0206 | 88.5
CC(C)c1ccc(/C=C/c2ccc(=O)n(C)n2)cc1 | i | 130.8* | 35.9 | -37.2 | 0.929 | 73.6
N#CCCN(C(=O)COC(=O)c1ccc(S(=O)(=O)Nc2ccccc2)cc1)c1ccccc1 | i | 105.3 | -5.1 | -6.2 | -0.0247 | 105.3
Cc1ccc2c(Cl)c(C(=O)NCCc3ccccc3)sc2c1 | i | 136.0* | 17.3 | -40.4 | 0.957 | 86.9
N#C/C(=C1/CCCCCN1)c1nc2ccccc2[nH]1 | i | 129.6* | 1.2 | -32.6 | -1.13 | 107.7
Cc1ccc(S(=O)(=O)Nc2ccc3nc(C)sc3c2)cc1 | i | 86.4 | 27.2 | 14.9 | -1.43 | 79.3
CN(C)c1ccc([C@@H]2[C@@H]([N+](=O)[O-])[C@H]3C=Cc4ccccc4N3[C@H]2C(=O)c2ccc(Cl)cc2)cc1 | i | 87.6 | -55.0 | 13.6 | -0.0903 | 144.6*
COc1ccc(CCn2cc(C#N)c(=O)[nH]c2=O)cc1OC | i | 109.5 | -4.0 | -12.0 | 0.947 | 107.6
CN(C)S(=O)(=O)c1ccc(NC(=S)NC(=O)c2ccc(Br)o2)cc1 | i | 93.8 | 14.5 | 5.6 | 12.6* | 90.8
COc1ccc(Nc2cc(C)c3ccccc3n2)cc1 | i | 132.0* | 13.3 | -37.4 | -0.0548 | 95.5
CNC(=O)c1ccc(-c2ccc(OC)cc2)s1 | i | 138.3* | 17.3 | -42.0 | -0.0231 | 88.5
COc1ccc(N(CCCN2C(=O)c3cccc4cccc(c34)C2=O)C(=O)c2ccncc2)cc1 | i | 129.7* | -13.8 | -33.7 | -1.09 | 112.6
c1ccc(CCc2nc(-c3ccccn3)no2)cc1 | i | 126.0 | 1.2 | -28.1 | -0.171 | 102.5
C/C(=N/OCc1ccc(Br)cc1)c1ccccn1 | i | 137.7* | 11.9 | -40.1 | -0.664 | 90.3
SMILES | HSV augment | STAT1 act | STAT3 blocker | STAT1 blocker | Cl transport mod | STAT3 act
C=CCn1c(SCC(=O)c2[nH]c(C)c(C(=O)OCC)c2C)nc2scc(-c3ccc(OC)cc3)c2c1=O | i | 103.9 | 3.7 | -1.8 | -0.0306 | 95.1
COc1ccc(Cl)cc1NC(=O)C1CCCO1 (stereo unspecified) | i | 99.5 | 7.2 | 0.5 | -0.00276 | 97.2
O=C(NC(=S)Nc1ccc(N2CCOCC2)cc1)c1ccco1 | i | 108.3 | -6.6 | -9.3 | 11* | 103.5
Cc1cccc(C)c1NC(=O)C(NC(=O)CN1C(=O)c2ccccc2C1=O)c1ccccc1 (stereo unspecified) | i | 98.7 | -1.9 | 1.4 | 0.512 | 103.5
O=C(Nc1nc2cc3c(cc2s1)OCO3)C1=COCCO1 | i | 55.4 | 85.8* | 49.0* | 0.0449 | 26.1
CC(C)c1ccc(/C=C/C(=O)Nc2nncs2)cc1 | i | 144.7* | 17.5 | -47.5 | 1.49 | 84.7
COCc1c(C(=O)N2CCN(c3ccc(C(F)(F)F)cn3)CC2)oc2ccccc12 | i | 96.8 | 2.4 | 3.5 | / | 101.0
COc1cc(/C=C(\C#N)c2nc3ccccc3[nH]2)c([N+](=O)[O-])cc1OCc1ccccc1 | i | 104.4 | -36.1 | -4.8 | -4.54* | 136.6*
Cc1ccc2nc(-c3ccc(N4C(=NC(=O)CCC(=O)O)SC5CS(=O)(=O)CC54)cc3)sc2c1 (stereo unspecified) | i | 134.4* | -4.8 | -37.9 | 0.616 | 103.7
CCOc1cc(CNC2CCCC2)ccc1OCc1ccccc1Cl | i | 87.2 | 0.9 | 12.1 | 0.649 | 101.2
CCn1c(SCC(=O)c2[nH]c(C)c(C(C)=O)c2C)nnc1-c1ccccc1 | i | 81.5 | 22.3 | 20.2 | 0.112 | 83.7
CC(Sc1nnc2ccccn12)C(N)=O (stereo unspecified) | i | 103.9 | 1.3 | -4.6 | 0.933 | 103.9
COCn1c(COc2ccc3ccccc3c2)nc2ccccc21 | i | 137.9* | -10.3 | -41.3 | -2.03 | 111.4
Nc1c(-c2cccc([N+](=O)[O-])c2)nc2ccccn12 | i | 117.2 | 5.3 | -19.0 | 0.537 | 98.6
O=C(CCNS(=O)(=O)c1ccc(Cl)cc1)NCc1cccs1 | i | 99.0 | 4.4 | 0.8 | 0.433 | 102.8
COc1cc(/C=C(\CC(=O)O)c2nc3ccccc3s2)cc(OC)c1O | ? | 105.4 | 5.6 | -5.1 | 0.0135 | 95.9
COc1ccc(N=Cc2nc(-c3ccco3)oc2O)cc1 | i | 135.6* | 1.8 | -38.6 | -0.807 | 100.8
Cc1nnc(-c2ccc(Cl)cc2)[nH]c1=O | i | 110.2 | 18.1 | -13.7 | -0.0431 | 88.6
Cc1cc(C)c2c(N)c(C(=O)NN3CC(=O)N(c4cccc(Cl)c4)CC3=O)sc2n1 | i | / | / | / | -0.588 | /
COc1cccc(NC2=NC3(CCCCC3)N=C(N)N2)c1 | i | 100.1 | 13.8 | -0.1 | 0.0754 | 91.0
Fc1ccc(/C=N/NC(=S)Nc2ccc(Cl)cc2)cc1F | i | 109.6 | -10.1 | -10.6 | 8.56* | 104.0
